The sample as a whole holds a higher share of hits than the screen did.
A1 apoptosis 2: A1 inhibitors via caspase activation, primary screen, cell-based, luminescence, HTS, two replicates. MEF A1-2A-BIM cells, caspase-Glo luminescence, 3 h; percent of clofoctol response, DMSO zero. caspase activation, % (test concentration not listed). 24,000 tested, under 10 active; in the data active = caspase activation above about 5.9%
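Material: A1-2A-BIM-expressing MEF cells. Buffer or medium: RPMI-1640 plus 10% FBS. Incubation: cells settled overnight, compound exposure 3 h at 37 °C, 5% CO2. Signal: Caspase-Glo 3/7 luminescence, 1 h at room temperature.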
INS-1E ATP HTS: protection of INS-1E cells from cytokine death, primary screen, ATP luminescence, single point. INS-1E cytokine-induced death, 48 h; normalised: neutral wells 0, positive control 100. protection from cytokine-induced ATP loss, % at 10 µM. 20,000 compounds, 0.1% hits;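 active = mean replicate protection from cytokine-induced ATP loss at least 50% and at least 75% of replicates each reaching 50%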
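Test system: INS-1E rat cells | Quantity: 8000 cells per well | Medium: Phenol-red-free RPMI with 5% fetal bovine serum | Reagent: Cytokine cocktail of IFN-γ, TNF-α and IL-1β | Doses: One compound concentration, pin transfer | Timing: 48 h co-treatment, 10 min post-lysis read | Technique: Luminescent ATP assay (CellTiter-Glo)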
T cruzi HTS: inhibitors of intracellular Trypanosoma cruzi, primary screen, cell-based, plate reader, single point, set 2. activity score (inhibition), % at 5.01 µM. intracellular Trypanosoma cruzi in host cells. 22,000 compounds, 4.9% hits; in the data active = activity score above about 55%;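 note: parasites and compound incubated about four days before reading; 0% = median of neutral control wells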
Starred values were filed as active, the others as inactive; · = not tested or not shown.

SMILES	A1 apoptosis 2	INS-1E ATP HTS	T cruzi HTS
Cc1noc(C)c1S(=O)(=O)Nc1cccc2c1O[C@H](CN(C)Cc1ccc(C(=O)Nc3ccccc3N)cc1)[C@H](C)CN([C@H](C)CO)C2=O	·	-14	60*
C[C@@H]1CN([C@H](C)CO)C(=O)Cc2cc(NC(=O)NC3CCCCC3)ccc2O[C@H]1CN(C)Cc1ccc(Oc2ccccc2)cc1	1	-29	64*
COC(=O)CCCCCCC(=O)N/N=C/C1(NC(=O)OC(C)(C)C)CCCC1	·	3	-6
C[C@H](CO)N1C[C@H](C)[C@@H](CN(C)Cc2ccc3c(c2)OCO3)Oc2ccc(NC(=O)Nc3ccc4c(c3)OCO4)cc2CC1=O	-1	·	·
Cc1ccc(S(=O)(=O)Nc2ccc3c(c2)C(=O)N([C@H](C)CO)C[C@@H](C)[C@H](CN(C)Cc2ccc(Cl)c(Cl)c2)OCCCC[C@@H](C)O3)cc1	-1	·	·
C[C@H]1CN([C@@H](C)CO)C(=O)Cc2cc(NC(=O)Nc3ccc4c(c3)OCO4)ccc2O[C@H]1CN(C)Cc1ccccc1	·	-6	5
C[C@@H]1CN([C@H](C)CO)C(=O)c2cccc(NS(=O)(=O)c3ccc(Cl)cc3)c2O[C@H]1CN(C)Cc1ccc(-c2ccccc2)cc1	·	-9	33
COC(=O)CCCCCCC(=O)N/N=C/C1=CC[C@H]2C[C@@H]1C2(C)C	0	7	-8
Cc1noc(C)c1S(=O)(=O)N(C)C[C@H]1Oc2ccc(NC(=O)Nc3ccc(C(F)(F)F)cc3)cc2CC(=O)N([C@H](C)CO)C[C@@H]1C	1	·	·
O=C(N/N=C/c1ccccc1[N+](=O)[O-])c1ccccc1O	-12	-75	-8
C[C@H](CO)N1C[C@H](C)[C@@H](CN(C)Cc2ccccc2)Oc2ccc(NS(=O)(=O)c3ccc(F)cc3)cc2CC1=O	0	·	·
C[C@@H]1CN([C@H](C)CO)C(=O)Cc2cc(NC(=O)Nc3ccccc3)ccc2O[C@@H]1CN(C)Cc1ccc(Oc2ccccc2)cc1	2	-69	72*
COC(=O)CCCCCCC(=O)N/N=C/c1cc(C)ccc1O	1	4	-9
C[C@H](CO)N1C[C@H](C)[C@@H](CN(C)Cc2ccc(Oc3ccccc3)cc2)Oc2ccc(NC(=O)C3CCCCC3)cc2CC1=O	0	·	·
C[C@@H]1CCCCO[C@H](CN(C)C(=O)Nc2ccc(F)cc2)[C@H](C)CN([C@H](C)CO)C(=O)c2cc(NS(=O)(=O)c3ccc(Cl)cc3)ccc2O1	1	·	·
C[C@H](CO)N1C[C@H](C)[C@@H](CN(C)Cc2ccc(Oc3ccccc3)cc2)Oc2c(NC(=O)C3CC3)cccc2C1=O	-1	-25	48
C[C@@H]1CN([C@H](C)CO)C(=O)Cc2cc(NS(=O)(=O)c3ccc(F)cc3)ccc2O[C@@H]1CN(C)S(=O)(=O)c1ccc(Cl)cc1	·	0	58*
C[C@H](CO)N1C[C@H](C)[C@@H](CN(C)Cc2ccc(Oc3ccccc3)cc2)Oc2c(NC(=O)NC3CCCCC3)cccc2C1=O	·	-16	70*
COc1ccc(S(=O)(=O)N(C)C[C@@H]2Oc3c(NC(=O)c4ccc(-c5nccs5)cc4)cccc3C(=O)N([C@H](C)CO)C[C@@H]2C)cc1	1	-16	74*
O=C(CCCCC(=O)N/N=C/c1ccc(Br)o1)NO	-1	·	·
C[C@@H]1CN([C@@H](C)CO)C(=O)Cc2cc(NC(=O)Cc3cn(C)c4ccccc34)ccc2O[C@H]1CN(C)Cc1ccc(Cl)c(Cl)c1	-1	·	·
C[C@H](CO)N1C[C@H](C)[C@H](CN(C)Cc2ccc(-c3ccccc3)cc2)Oc2c(NC(=O)c3nc4ccccc4s3)cccc2C1=O	·	-42	60*
COc1ccc(S(=O)(=O)Nc2ccc3c(c2)CC(=O)N([C@@H](C)CO)C[C@H](C)[C@H](CN(C)Cc2ccc(Cl)c(Cl)c2)O3)cc1	·	-21	73*
O=C(C1=C[C@H](c2ccc3c(c2)Cc2ccccc2-3)C[C@H](OCc2ccc(CO)cc2)O1)N1CCCCC1	1	·	·
C#CCOc1ccc(/C=N/NC(=O)c2ccccc2O)cc1	-10	-30	-20
C[C@H](CO)N1C[C@H](C)[C@H](CN(C)S(=O)(=O)c2ccc(Cl)cc2)Oc2ccc(NC(=O)Cc3cn(C)c4ccccc34)cc2C1=O	-1	-9	50
C[C@H]1CN([C@@H](C)CO)C(=O)c2cc(NS(=O)(=O)c3cccs3)ccc2O[C@H]1CN(C)Cc1ccc(C(F)(F)F)cc1	0	·	39

High-throughput results: PubChem BioAssay, Broad Institute
